Rows were chosen to be rich in hits. Some 4.3% of all compounds tested hit in one or more screens of this group.
OX1R antag-1: blocks the human orexin 1 receptor | AID 434989 | 330,000 tested, 0.43% active | inhibition, % at 5 µM | CHO/OX1R cells, Fluo-8 calcium fluorescence, orexin A | O43613;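 active means inhibition above its plate's threshold, mean inhibition of all tested compounds on the plate plus 3 SD, cut at about 37% in these data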;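 further: 0% = orexin A challenge wells and 100% = SB-334867-A antagonist wells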
Target sequence (O43613 whole entry, looked up): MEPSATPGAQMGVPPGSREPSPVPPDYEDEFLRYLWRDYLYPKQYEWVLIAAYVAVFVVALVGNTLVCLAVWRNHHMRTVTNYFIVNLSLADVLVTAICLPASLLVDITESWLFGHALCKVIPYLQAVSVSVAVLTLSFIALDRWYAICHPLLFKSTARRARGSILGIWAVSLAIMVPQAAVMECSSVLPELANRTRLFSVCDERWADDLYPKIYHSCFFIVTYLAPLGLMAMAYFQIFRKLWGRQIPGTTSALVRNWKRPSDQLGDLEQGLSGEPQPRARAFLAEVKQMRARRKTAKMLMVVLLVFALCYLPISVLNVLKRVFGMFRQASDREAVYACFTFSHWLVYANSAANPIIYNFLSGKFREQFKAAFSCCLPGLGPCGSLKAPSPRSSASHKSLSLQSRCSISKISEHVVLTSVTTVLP
GalR3 antagonist: antagonists of human GalR3. HEK293 GalR3-CNG cAMP membrane potential fluorescence; galR3 body fused to GalR1 C-terminus. inhibition, % at 3 µM. 360,000 tested, 0.44% active. AID 651719;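 active means inhibition above the screen-wide average plus 3 SD, cut at about 13% in these data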;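 further: forskolin and galanin both at EC90 stimulate the cells; cAMP rise reported by CNG channel membrane potential dye signal; 0% = forskolin plus galanin with DMSO and 100% = forskolin alone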
Target sequence (O60755 1-299 limits assumed): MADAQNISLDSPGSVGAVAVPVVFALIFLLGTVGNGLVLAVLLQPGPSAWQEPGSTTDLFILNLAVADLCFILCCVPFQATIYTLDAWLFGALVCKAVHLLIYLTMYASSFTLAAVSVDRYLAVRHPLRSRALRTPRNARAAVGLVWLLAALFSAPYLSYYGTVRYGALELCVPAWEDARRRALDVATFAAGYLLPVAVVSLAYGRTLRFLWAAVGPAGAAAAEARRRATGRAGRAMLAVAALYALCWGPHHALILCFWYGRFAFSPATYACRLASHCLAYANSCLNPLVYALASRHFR
CHO parental Ca: signal in parental CHO cells, OX1R antagonist counter-screen; parental CHO-K1, ATP-induced calcium, Fluo-8 fluorescence; inhibition, % at 5.6 µM; 330,000 tested, 0.63% active;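 active means inhibition above that plate's mean sample inhibition plus 3 SD, cut at about 26% in these data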;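 further: 0% = ATP-challenged DMSO wells and 100% = DMSO wells without ATP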
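test system = CHO parental line | reagent = ATP stimulus | measured by = intracellular calcium via Fluo-8 no-wash fluorescent dye | control set = ATP and no-ATP DMSO wells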
TAAR1 antag: antagonists of human TAAR1; CHO RD-HGA16 TAAR1, Fluo-8 calcium fluorescence, antagonist; inhibition, % at 3 µM; 360,000 tested, 1.5% active; AID 624466;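 active means inhibition above a per-plate cutoff, the mean inhibition of test compounds on that plate plus 3 SD, cut at about 49% in these data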;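 further: 0% = DMSO plus EC80 beta-PEA response and 100% = DMSO alone without agonist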
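Test system: RD-HGA16 CHO cells with stable hTAAR1 and Gα16 / Probe or stimulus: EC80 β-phenethylamine stimulus / Times: seeding 17-24 h prior, 75-min 37 °C, 30-min RT dye loading / Detection: Fluo-8 calcium-sensitive fluorescence / Read-out basis: % inhibition scaled between DMSO and EC80 PEA controls / Repeats: singlicate, one well per test compound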
TAAR1 ag: human TAAR1 agonism; CHO RD-HGA16 TAAR1, Fluo-8 calcium fluorescence; vehicle wells 0%, saturating PEA agonist 100%; activation, % at 3 µM; 360,000 tested, 0.99% active;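 active means activation above the mean activation of all test compounds in the run plus 3 SD, cut at about 38% in these data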
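System: CHO-derived RD-HGA16 cells with stable Gα16 and human TAAR1. Times: 17-24 h plating, Fluo-8 75 min 37 °C, 30 min RT. Measured by: calcium-sensitive Fluo-8 signal, excitation 470-495, emission 515-575 nm. Read-out basis: % activation relative to PEA EC100 response. Control set: DMSO and PEA EC100. Repeats: no replicates (n 1).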
OX1R antag-2: blocks the human orexin 1 receptor; O43613; OX1R-expressing cells, FRET antagonist read-out; inhibition, % at 6.6 µM; 330,000 tested, 1.8% active; AID 485270; in the data active means inhibition mostly above about 38%, no sharp cut-off; inactive means mostly below about 40%;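 further: 0% = agonist challenge alone and 100% = reference antagonist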
nonsel antag count: counter-screen for TAAR1 antagonists: nonselective antagonists; 2,400 tested, 77% active; inhibition, % at 3 µM; counterscreen cell line, calcium fluorescence, antagonist mode; shares compounds with TAAR1 antag; AID 651780; in the data active means inhibition above about 22%;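 further: CHO-Ga16 host cells stimulated with ATP at an EC80 level; 0% = agonist EC80 plus vehicle and 100% = vehicle without agonist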
TAAR1 ant conf: human TAAR1 antagonism, confirmed | shares compounds with TAAR1 antag | TAAR1-expressing cells, fluorescence antagonist read-out | inhibition, % at 3 µM | 2,400 tested, 40% active | AID 651785; in the data active means inhibition above about 49%;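 further: CHO-Ga16 host cells challenged with agonist PEA near its EC80; 0% = agonist at EC80 plus vehicle and 100% = vehicle with no agonist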
Ga16 ag counter: counter-screen for TAAR1 antagonists: nonselective Ga16 agonists; shares compounds with TAAR1 antag; Ga16-expressing cells, calcium fluorescence, agonist counterscreen; activation, % at 3 µM; 2,400 tested, 18% active; in the data active means activation above about 12%;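 further: 0% = vehicle wells and 100% = saturating stimulus response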
TAAR1 ag counter: TAAR1 agonism, antagonist counter-screen. shares compounds with TAAR1 antag. hTAAR1 cell line, fluorescence activation, agonist mode. activation, % at 3 µM. 2,400 tested, 2% active. AID 651955; in the data active means activation above about 37%;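 further: CHO cells stably expressing TAAR1 with calcium dye readout; 0% = DMSO vehicle and 100% = full agonist response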
Starred values were filed as active, the others as inactive.

Screening Cc1ccc(/C(N)=N/OC(=O)c2cccc(Cn3cc(C(F)(F)F)ccc3=O)c2)cc1 returned OX1R antag-1 -27, GalR3 antagonist -3, CHO parental Ca -10, TAAR1 antag -4, TAAR1 ag 3 and OX1R antag-2 3.
`O=C(N/N=C/c1ccc[nH]1)c1ccc(COc2cccc3cccnc23)cc1` gave OX1R antag-1 -16, GalR3 antagonist 3, CHO parental Ca -3, TAAR1 antag 39, TAAR1 ag 6 and OX1R antag-2 20.
Screening Cc1ccccc1N(CC(=O)Nc1ccccc1C(=O)NCc1ccco1)S(=O)(=O)c1ccccc1 returned OX1R antag-1 -12, GalR3 antagonist -5, CHO parental Ca -7, TAAR1 antag 69*, TAAR1 ag 10, OX1R antag-2 17, nonsel antag count 31*, TAAR1 ant conf 47, Ga16 ag counter 7 and TAAR1 ag counter 3.
`Cc1ccc2nc3nc(NCC4CCCO4)c(C(=O)NC4CCCC4)cc3c(=O)n2c1` (configuration not stated) gave OX1R antag-1 -19, GalR3 antagonist 9, CHO parental Ca -17, TAAR1 antag 2, TAAR1 ag 5 and OX1R antag-2 43.
For COc1cccc(C(=O)Nc2ccc3c(c2)CCCN3C(=O)c2cccs2)c1OC the results were OX1R antag-1 -22, GalR3 antagonist 0, CHO parental Ca -20, TAAR1 antag 50*, TAAR1 ag 2, OX1R antag-2 30, nonsel antag count 24*, TAAR1 ant conf 39, Ga16 ag counter 6 and TAAR1 ag counter 8.
Cc1ccc(-c2cc(C(=O)Nc3ccccc3C(N)=O)c3ccccc3n2)o1 was read as OX1R antag-1 -25, GalR3 antagonist 8, CHO parental Ca -5, TAAR1 antag 66*, TAAR1 ag 23, OX1R antag-2 8, nonsel antag count 34*, TAAR1 ant conf 54*, Ga16 ag counter 13* and TAAR1 ag counter 12.
`COc1ccc(-c2c(C)nc3c(-c4ccccn4)cnn3c2N)cc1` gave GalR3 antagonist -13, TAAR1 antag 67*, TAAR1 ag 11, nonsel antag count 24*, TAAR1 ant conf 62*, Ga16 ag counter 10 and TAAR1 ag counter 12.
`COc1ccccc1N(C)S(=O)(=O)c1ccc(C(=O)OCC(=O)NCc2cccs2)cc1` gave OX1R antag-1 -23, GalR3 antagonist -5, CHO parental Ca -5, TAAR1 antag 83*, TAAR1 ag 15, OX1R antag-2 20, nonsel antag count 38*, TAAR1 ant conf 62*, Ga16 ag counter 10 and TAAR1 ag counter 13.
`CCCCCCCCN1C(=O)[C@@H](CC(=O)NCc2ccc(OC)c(OC)c2)C[C@@]2(C(=O)OC)C1=C[C@H](C1CCCC1)O[C@@H]2C` gave GalR3 antagonist -7, TAAR1 antag -21 and TAAR1 ag 0.
Screening Cc1cccc(C(=O)NN2C(=O)C3C(c4ccccc4)C=CC(c4ccccc4)C3C2=O)c1 (configuration not stated) returned OX1R antag-1 11, GalR3 antagonist -4, CHO parental Ca 5, TAAR1 antag 92*, TAAR1 ag 24, OX1R antag-2 14, nonsel antag count 54*, TAAR1 ant conf 60*, Ga16 ag counter 14* and TAAR1 ag counter 9.
Screening CCNC(=O)C1CCCN(Cc2ccc(C(=O)OCC)cc2)CC1 (configuration not stated) returned GalR3 antagonist -3, TAAR1 antag 6 and TAAR1 ag 2.
CC(C)COc1ccc(C(=O)NNC(=O)c2ccc(=O)[nH]c2)cc1 was read as OX1R antag-1 -5, GalR3 antagonist 0, CHO parental Ca -9, TAAR1 antag 103*, TAAR1 ag -5, OX1R antag-2 5, nonsel antag count -3, TAAR1 ant conf 4, Ga16 ag counter 0 and TAAR1 ag counter -3.
Nc1c(C(=O)c2ccc(Br)cc2)oc2ccccc12 was read as OX1R antag-1 -4, GalR3 antagonist -7, CHO parental Ca -9, TAAR1 antag -4, TAAR1 ag 5 and OX1R antag-2 27.
`O=C(CNC(=O)c1ccc(Br)o1)Nc1cccc(-c2cnc3ccccc3n2)c1` gave OX1R antag-1 -12, GalR3 antagonist -1, CHO parental Ca -23, TAAR1 antag 64*, TAAR1 ag 20, OX1R antag-2 31, nonsel antag count 33*, TAAR1 ant conf 52*, Ga16 ag counter 12* and TAAR1 ag counter 10.
COC(=O)CN(c1ccc(OC)cc1)S(=O)(=O)c1ccc(OC)c(OC)c1 was read as OX1R antag-1 -11, GalR3 antagonist -3, CHO parental Ca -7, TAAR1 antag -4, TAAR1 ag 5 and OX1R antag-2 13.
For COc1ccc(NC(=O)c2cc(-c3ccc(C)o3)nc3ccccc23)c(OC)c1 the results were OX1R antag-1 -32, GalR3 antagonist -1, CHO parental Ca -27, TAAR1 antag 75*, TAAR1 ag 7, OX1R antag-2 5, nonsel antag count 33*, TAAR1 ant conf 46, Ga16 ag counter 9 and TAAR1 ag counter 6.
For O=C(COC(=O)Cc1c(Cl)cccc1Cl)Nc1ccccc1-c1ccccc1 the results were OX1R antag-1 -10, GalR3 antagonist -3, CHO parental Ca 3, TAAR1 antag 62*, TAAR1 ag 5, OX1R antag-2 15, nonsel antag count 22*, TAAR1 ant conf 52*, Ga16 ag counter 8 and TAAR1 ag counter 13.
O=C(Nc1c(Cl)ccc2nsnc12)c1ccc(Br)o1 was read as GalR3 antagonist 1, TAAR1 antag -19 and TAAR1 ag 0.
`CCc1nn(C(CC)C(=O)NCC(C)c2ccccc2)c(=O)c2cc3occc3n12` (configuration not stated) gave GalR3 antagonist 6, TAAR1 antag -16 and TAAR1 ag 1.
